According to ChEMBL document CHEMBL1128446, “Pyrazinoic acid esters with broad spectrum in vitro antimycobacterial activity” (1995):
≈ marks a conversion by molar mass, not a printed value.

Legend:
Type in all cases: functional
[1] = test system: Mycobacterium tuberculosis; experiment: Minimum Inhibitory Concentration for PZA resistant forms against Mycobacterium tuberculosis ATCC 35828
In short: (§1)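 Broth macrodilution in tubes of modified Middlebrook 7H10 broth (agar and malachite green omitted) with 10% OADC and 0.05% Tween 80 at pH 5.8. Cultures were grown 3 days at 37 °C on a rotary shaker, then diluted with 7H10 broth to 1 Klett unit/mL. Stocks were made in water or DMSO and filter-sterilised; 2-fold serial dilutions were tested. Tubes shaken 7–10 days at 37 °C, with a drug-free control. MIC = lowest concentration (μg/mL) with no visible turbidity.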

[2] = test system: Mycobacterium tuberculosis; experiment: Minimum Inhibitory Concentration against Mycobacterium tuberculosis ATCC 35828 PZA resistant form; in short: as §1
[3] = test system: Mycobacterium tuberculosis; experiment: Minimum Inhibitory Concentration against Mycobacterium tuberculosis ATCC 35828 for PZA resistant form; in short: as §1

## CC(OC(=O)c1cnc(Cl)cn1)c1ccc(Br)cc1 (centres undefined)
[1]
  MIC: 16 µg/mL (≈ 46.8 µM)

## CCCCCCCCCCOC(=O)c1cnc(Cl)cn1
[2]
  MIC: 0.5 µg/mL (≈ 1.67 µM)

## CC(C)(C)OC(=O)c1cnc(Cl)cn1
[2]
  MIC: 0.5 µg/mL (≈ 2.33 µM)

## CCCCCCC(C)OC(=O)c1cnc(Cl)cn1 (centres undefined)
[2]
  MIC: 0.5 µg/mL (≈ 1.85 µM)

## O=C(OCc1ccccc1)c1cnc(Cl)cn1
[2]
  MIC: 1 µg/mL (≈ 4.02 µM)

## CCCCCOC(=O)c1cnc(Cl)cn1
[2]
  MIC: 0.12 µg/mL (≈ 0.525 µM)

## CCCCCCCC(C)(CCCC)OC(=O)c1cnc(Cl)cn1 (centres undefined)
[1]
  MIC: 16 µg/mL (≈ 46.9 µM)

## CCCCCCCCCCCC(C)OC(=O)c1cnc(Cl)cn1 (centres undefined)
[2]
  MIC: 0.5 µg/mL (≈ 1.47 µM)

## CCCCCCC(C)(C)OC(=O)c1cnc(Cl)cn1
[1]
  MIC: 0.25 µg/mL (≈ 0.878 µM)

## CCCCCCC(C)(CCCCCC)OC(=O)c1cnc(Cl)cn1
[1]
  MIC: 0.5 µg/mL (≈ 1.41 µM)

## CCCCCCCCOC(=O)c1cnc(Cl)cn1
[2]
  MIC: < 0.03 µg/mL

## CCCCC(OC(=O)c1cnc(Cl)cn1)c1ccccc1 (centres undefined)
[1]
  MIC: 8 µg/mL (≈ 26.2 µM)

## CCCCCCCOC(=O)c1cnc(C)cn1
[1]
  MIC: 1 µg/mL (≈ 4.23 µM)

## CCCCCC(C)(CCCCC)OC(=O)c1cnc(Cl)cn1
[1]
  MIC: 16 µg/mL (≈ 48.9 µM)

## CCCCCCCC(OC(=O)c1cnc(Cl)cn1)C(C)C (centres undefined)
[1]
  MIC: 2 µg/mL (≈ 6.39 µM)

## CCCCOC(=O)c1cnc(Cl)cn1
[2]
  MIC: 0.5 µg/mL (≈ 2.33 µM)

## COC(=O)c1cnc(Cl)cn1
[2]
  MIC: 16 µg/mL (≈ 92.7 µM)

## CCCCCCCCC(CC)OC(=O)c1cnc(Cl)cn1 (centres undefined)
[1]
  MIC: 0.25 µg/mL (≈ 0.799 µM)

## CCCCCC(CC)OC(=O)c1cnc(C)cn1 (centres undefined)
[2]
  MIC: 1 µg/mL (≈ 3.99 µM)

## CC(C)COC(=O)c1cnccn1
[2]
  MIC: 64 µg/mL (≈ 355 µM)

## Cc1ccc(C(C)OC(=O)c2cnc(Cl)cn2)cc1 (centres undefined)
[1]
  MIC: 2 µg/mL (≈ 7.23 µM)

## CCOC(=O)c1cnc(Cl)cn1
[2]
  MIC: > 16 µg/mL

## CCCCCCCC(OC(=O)c1cnc(Cl)cn1)C(C)(C)C (centres undefined)
[1]
  MIC: 2 µg/mL (≈ 6.12 µM)

## CCCCCCCCC(C)OC(=O)c1cnc(Cl)cn1 (centres undefined)
[2]
  MIC: < 0.03 µg/mL

## CCCCCCOC(=O)c1cnc(Cl)cn1
[2]
  MIC: 0.5 µg/mL (≈ 2.06 µM)

## CCC(C)(CC)OC(=O)c1cnc(Cl)cn1
[1]
  MIC: 4 µg/mL (≈ 16.5 µM)

## COC(=O)c1cnccn1
[2]
  MIC: 64 µg/mL (≈ 463 µM)

## O=C(O)c1cnccn1 [PYRAZINOIC ACID]
[2]
  MIC: 32 µg/mL (≈ 258 µM)

## Cc1cc(C(C)(C)C)c(OC(=O)c2cnccn2)c(C(C)(C)C)c1
[2]
  MIC: 128 µg/mL (≈ 392 µM)

## O=C(O)c1cnc(Cl)cn1
[2]
  MIC: 64 µg/mL (≈ 404 µM)

## CCCCCCCCCC(C)OC(=O)c1cnc(Cl)cn1 (centres undefined)
[2]
  MIC: 1 µg/mL (≈ 3.2 µM)

## O=C(OC(c1ccccc1)c1ccccc1)c1cnc(Cl)cn1
[1]
  MIC: 16 µg/mL (≈ 49.3 µM)

## O=C(Oc1ccc(F)cc1)c1cnccn1
[2]
  MIC: 16 µg/mL (≈ 73.3 µM)

## CCCCCCCC(C)OC(=O)c1cnc(Cl)cn1 (centres undefined)
[2]
  MIC: 2 µg/mL (≈ 7.02 µM)

## COC(=O)c1cnc(C)cn1
[1]
  MIC: > 16 µg/mL

## CCCCCC(C)OC(=O)c1cnc(Cl)cn1 (centres undefined)
[2]
  MIC: 0.06 µg/mL (≈ 0.234 µM)

## O=C(Oc1c(Br)cc(Br)cc1Br)c1cnccn1
[2]
  MIC: 32 µg/mL (≈ 73.2 µM)

## CCCCCCCCCCCOC(=O)c1cnc(Cl)cn1
[2]
  MIC: 0.5 µg/mL (≈ 1.6 µM)

## O=C(Oc1cccc2ccccc12)c1cnccn1
[2]
  MIC: 8 µg/mL (≈ 32 µM)

## CCCCCCCCCCOC(=O)c1cnc(F)cn1
[1]
  MIC: 4 µg/mL (≈ 14.2 µM)

## CCCCCCCCC(C)(C)OC(=O)c1cnc(Cl)cn1
[1]
  MIC: 0.25 µg/mL (≈ 0.799 µM)

## CCCCCCCCC(C)(CCCC)OC(=O)c1cnc(Cl)cn1 (centres undefined)
[1]
  MIC: 8 µg/mL (≈ 22.5 µM)

## CCCCCCCCCOC(=O)c1cnc(Cl)cn1
[2]
  MIC: < 0.03 µg/mL

## CC(C)COC(=O)c1cnc(Cl)cn1
[2]
  MIC: 2 µg/mL (≈ 9.32 µM)

## CCCCCCC(C)OC(=O)c1cnc(F)cn1 (centres undefined)
[1]
  MIC: 4 µg/mL (≈ 15.7 µM)

## CCCCCCCCCCCCCCCOC(=O)c1cnccn1
[2]
  MIC: 1 µg/mL (≈ 2.99 µM)

## O=C(OCCc1ccccc1)c1cnc(Cl)cn1
[1]
  MIC: 4 µg/mL (≈ 15.2 µM)

## CCCCCC(CC)OC(=O)c1cnc(Cl)cn1 (centres undefined)
[3]
  MIC: 1 µg/mL (≈ 3.69 µM)

## CC(C)(OC(=O)c1cnc(Cl)cn1)c1ccccc1
[1]
  MIC: > 16 µg/mL

## Cc1cnc(C(=O)O)cn1
[2]
  MIC: > 64 µg/mL

## CCCCCCCCCCOC(=O)c1cnccn1
[2]
  MIC: 0.25 µg/mL (≈ 0.946 µM)

## CCCCCCCCCOC(=O)c1cnc(C)cn1
[1]
  MIC: 2 µg/mL (≈ 7.57 µM)

## CCCCCCC(C)(CCCC)OC(=O)c1cnc(Cl)cn1 (centres undefined)
[1]
  MIC: 16 µg/mL (≈ 48.9 µM)

## CC(C)(C)C(OC(=O)c1cnc(Cl)cn1)c1ccccc1 (centres undefined)
[1]
  MIC: 16 µg/mL (≈ 52.5 µM)

## CCCCCCOC(=O)c1cnc(F)cn1
[1]
  MIC: 8 µg/mL (≈ 35.4 µM)

## O=C(OCCc1ccc(Cl)cc1)c1cnc(Cl)cn1
[1]
  MIC: 32 µg/mL (≈ 108 µM)

## O=C(OCc1ccc(Br)cc1)c1cnc(Cl)cn1
[1]
  MIC: > 16 µg/mL

## CCCCCCCOC(=O)c1cnc(Cl)cn1
[2]
  MIC: < 0.03 µg/mL

## COC(=O)c1cnc(F)cn1
[1]
  MIC: 8 µg/mL (≈ 51.2 µM)

## CCCOC(=O)c1cnc(Cl)cn1
[2]
  MIC: 0.25 µg/mL (≈ 1.25 µM)

## CCCCCCCCCC(C)(C)OC(=O)c1cnc(Cl)cn1
[1]
  MIC: 16 µg/mL (≈ 48.9 µM)

## CCCCCC(C)(CCCC)OC(=O)c1cnc(Cl)cn1 (centres undefined)
[1]
  MIC: 16 µg/mL (≈ 51.1 µM)

## CCCCCCCCCCC(OC(=O)c1cnc(Cl)cn1)C(C)(C)C (centres undefined)
[1]
  MIC: 16 µg/mL (≈ 43.4 µM)

## CCCCCCCC(C)(CCCCC)OC(=O)c1cnc(Cl)cn1 (centres undefined)
[1]
  MIC: 8 µg/mL (≈ 22.5 µM)

## O=C(OCc1ccccc1)c1cnccn1
[2]
  MIC: 2 µg/mL (≈ 9.34 µM)

## C=CCOC(=O)c1cnc(Cl)cn1
[2]
  MIC: 2 µg/mL (≈ 10.1 µM)

## NC(=O)c1cnccn1 [PYRAZINAMIDE]
[2]
  MIC: 2050 µg/mL (≈ 16600 µM)

## CCCOC(=O)c1cnc(C)cn1
[1]
  MIC: 1 µg/mL (≈ 5.55 µM)

## CCCCCCC(C)(CCCCC)OC(=O)c1cnc(Cl)cn1 (centres undefined)
[1]
  MIC: 16 µg/mL (≈ 46.9 µM)
